In PubChem BioAssay AID720508 (The Scripps Research Institute Molecular Screening Center, 2013) one finds inhibition data, which are given here for 93 compounds.

Each structure is given as a SMILES string. Hit rate of the full screen: of about 370,000 compounds, about 500 (0.14%) were called active.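 The calls were made as follows: active = inhibition above the mean of compounds falling within the control limits plus 3 SD of them (cut at about 14% in these data); inactive = the rest.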 Many of the other results were omitted from the sample, so actives are more common in it than they were.

Chain of Fibrinogen beta chain (Homo sapiens) (P02675 whole entry, looked up): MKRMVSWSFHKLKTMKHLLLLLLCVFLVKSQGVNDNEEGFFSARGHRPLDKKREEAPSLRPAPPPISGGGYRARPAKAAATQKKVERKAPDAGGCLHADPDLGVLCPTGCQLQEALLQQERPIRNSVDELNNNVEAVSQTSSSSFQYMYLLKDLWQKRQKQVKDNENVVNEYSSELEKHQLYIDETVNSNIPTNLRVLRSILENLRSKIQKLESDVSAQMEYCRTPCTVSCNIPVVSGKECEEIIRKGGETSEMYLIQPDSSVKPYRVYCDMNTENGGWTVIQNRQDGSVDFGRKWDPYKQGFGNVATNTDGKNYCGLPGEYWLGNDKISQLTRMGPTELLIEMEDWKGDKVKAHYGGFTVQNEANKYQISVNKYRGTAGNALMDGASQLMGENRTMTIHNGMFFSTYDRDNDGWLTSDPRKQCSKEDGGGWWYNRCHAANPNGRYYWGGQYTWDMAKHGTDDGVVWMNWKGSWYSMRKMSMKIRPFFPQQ

The test addresses Fibrinogen beta chain (Homo sapiens) (UniProt P02675). Description: inhibitors of Tn7 peptide binding to fibrin DD(E), primary screen, biochemical, fluorescence polarization, human fibrin, Tn7 probe (AID 720508).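 Also: 0% = plate median of compound wells and 100% = 10 µM Aha-Tn7 peptide.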 The following applies: FP displacement of FITC-Tn7 peptide from fibrin DD(E); at 8.3 µM; stronger effect = higher value; 0% = median of compound wells per plate. A digest of the protocol:
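system = human fibrin DD(E) protein | quantity = DD(E) 2 µM final | medium = Tris/NaCl/CaCl2 buffer, pH 7.8 | also added = labelled Tn7 tracer, 0.1 µM | compound dosing = single point at 8.3 µM | timing = compound with protein 10 min, then 3 h after probe, room temperature | signal = FP measurement | benchmarks = Aha-Tn7 high control | repeats = one replicate per compound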
A general note: In fluorescence polarisation assays a small probe gives low polarisation when free and higher when bound to something large.
As for `Cc1cc(Cl)ccc1C(=O)C1CCCN(C(=O)c2ccc3c(c2)OCO3)C1` (stereo not drawn), the inhibition was -13.3% (inactive).
In the case of `CC(C)[C@@H](C(=O)OCC(=O)c1ccc2c(c1)NC(=O)CO2)N1C(=O)c2ccccc2C1=O` it was -6.7% (inactive); in that of `O=C1NC(=Nc2ccc(Cl)cc2)SC1Cc1cccc(Cl)c1Cl` (stereo not drawn), 0.11% (inactive); in that of `O=C(COC(=O)CNS(=O)(=O)c1ccccc1)NC12CC3CC(CC(C3)C1)C2`, 2.98% (inactive).
In the case of `CCO[C@H]1OC(C(=O)N2CCN(Cc3ccccc3)CC2)=C[C@@H](c2cn(C(C)=O)c3ccccc23)[C@@H]1CCCO` it was 7% (inactive).
In the case of `CCOc1ccc(NC(=O)CCS(=O)(=O)c2ccc3c(c2)CCCN3C(=O)CC)cc1` it was -5.9% (inactive); in that of `CC(C)(C)c1cc(CN2CCN(CCC#N)CC2)cc(C(C)(C)C)c1O`, 13.8% (active); in that of `CCC1CCCCN1C(=S)Nc1ccc(SC(F)F)cc1` (stereo not drawn), 5.34% (inactive).
In the case of `CCO/N=C(/C)c1c(O)cc(-c2ccccc2)n(-c2ccccc2)c1=O`, the inhibition was 0.3% (inactive).
`N#CCSc1ccccc1NC(=O)CN1C(=O)NC(CCc2ccccc2)C1=O` (stereo not drawn): the inhibition is -8.31% (inactive).
In the case of `COc1ccc(C(=O)OCC(=O)NCC2CCCO2)cc1[N+](=O)[O-]` (stereo not drawn) it was 2.02% (inactive); in that of `COc1cccc(N2CC(NS(=O)(=O)c3cccs3)CC2=O)c1` (stereo not drawn), 15.4% (active).
On to `OCC1(Cc2ccccc2C(F)(F)F)CCN(Cc2ccncc2)CC1`, for which the inhibition was -3.68% (inactive).
`CCCCNC(=O)C[C@@H]1C[C@@]2(C(=O)OCC)CCC=C2N(Cc2cccc3ccccc23)C1=O`: the inhibition is -3.28% (inactive).
In the case of `CCOC(=O)C1(S(=O)(=O)c2ccc(Cl)cc2)CCN(Cc2ccccc2)CC1`, the inhibition is 7.42% (inactive).
As to `CCNC(=O)c1cccc(NC(=O)C2CC(=O)N(CCc3ccccc3)C2)c1` (stereo not drawn), the inhibition was 8.78% (inactive).
In the case of `O=C(CSc1nnc(-c2ccccn2)n1-c1ccc(Cl)cc1)Nc1ccccc1-c1ccccc1` it was 14% (active).
As to `C=CCN1CCN(c2ccncc2S(=O)(=O)N2CCN(C)CC2)CC1`, the inhibition is 7.05% (inactive).
On to `CCOC(=O)c1ccc(NC(=O)c2c(NCc3ccccc3)[nH]c(=O)[nH]c2=O)cc1`, for which the inhibition was 1.03% (inactive).
Consider `NC(=O)c1cc(S(=O)(=O)N2CCCC2)ccc1OCc1ccc(F)cc1`, for which the inhibition is 0.91% (inactive).
Under `O=C(Cn1cnc2ccccc2c1=O)Nc1cccc(S(=O)(=O)N2CCCCC2)c1` stands -0.43% (inactive); under `O=S1(=O)CC(N2CCN(Cc3ccccc3F)CC2)CN1Cc1cn(Cc2cccc(C(F)(F)F)c2)nn1` (stereo not drawn), 1.27% (inactive); under `CN(C(=O)CSc1nc(C2CC2)nc2ccccc12)c1nc(-c2ccccc2)cs1`, -7.43% (inactive).
Under `CCC(C)[C@H](NC(=O)N1c2ccccc2NC(=O)[C@@H]1C(C)C)C(=O)N[C@@H](Cc1ccccc1)C(=O)O` (stereo partly drawn) stands -4.14% (inactive); under `O=C(NNS(=O)(=O)c1ccc(F)cc1)c1ccc([N+](=O)[O-])cc1Cl`, 1.43% (inactive); under `COc1cc(C(=O)NN(CCC#N)C2=NS(=O)(=O)c3ccccc32)cc(OC)c1OC`, -4.12% (inactive).
For `CC(C)C[C@H]1CNC(=S)N1C[C@H]1CCCN1C[C@H](Cc1ccc(O)cc1)N1C[C@H](Cc2ccc(O)cc2)N(CC2CCCCC2)C1=S`, the inhibition was -3.09% (inactive).
In the case of `CCOC(=O)N1CCC(=NNC(N)=O)CC1` it was 0.3% (inactive).
In the case of `Cc1cc(NC(=O)C(C)SCC(=O)Nc2cccc(S(=O)(=O)N3CCCCCC3)c2)no1` (stereo not drawn), the inhibition was 6.6% (inactive).
`CC(Sc1ccc(S(=O)(=O)N2CCN(C)CC2)cn1)C(=O)NC1CCCC(C)C1C` (stereo not drawn): the inhibition is 4.47% (inactive).
Under `Cc1ccc(N(C(=O)C(F)(F)F)C(C(=O)NC2CCCCC2)c2ccncc2)cc1C` (stereo not drawn) stands 5.16% (inactive).
In the case of `CC1CC1C(=O)OCC(=O)c1c(N)n(C)c(=O)n(C)c1=O` (stereo not drawn) it was -2.99% (inactive).
`CC(=O)c1cc(-c2ccccc2)n(CCC(=O)NC2CCCCCC2)c1C`: the inhibition was -2.95% (inactive).
Under `Cc1cc(C)c2nc3nc(C)cc(C)c3c(N)c2c1` stands 3.42% (inactive).
Take `OC(c1nc2ccc(F)cc2[nH]1)C(O)c1nc2ccc(F)cc2[nH]1` (stereo not drawn): the inhibition is -4.03% (inactive).
Turning to `CC(=O)c1ccc(NC(=O)CCNS(=O)(=O)c2cc(Br)cnc2N)cc1`, the inhibition was 1.85% (inactive).
In the case of `Nc1nc2n(n1)C(c1ccco1)CC(c1ccc(Cl)c(Cl)c1)N2` (stereo not drawn), the inhibition was -5.38% (inactive).
For `Cc1cccc(C)c1Nc1c(-c2ccccc2O)nc2ncccn12`, the inhibition is 2.35% (inactive).
`O=C(/C=C/c1ccc([N+](=O)[O-])cc1)NCCSCc1ccco1`: the inhibition was 1.56% (inactive).
For `O=C(N=C1SC2CS(=O)(=O)CC2N1Cc1ccccc1)c1ccccc1` (stereo not drawn), the inhibition was 8.78% (inactive).
Consider `C#CCNc1ccc(C(=O)OCC)cc1`, for which the inhibition was 26.2% (active).
Turning to `Cc1cc(C)n2c(Nc3c(C)cccc3C)c(CCc3ccccc3)nc2n1`, the inhibition is 10.1% (inactive).
In the case of `COC(=O)CNc1nc(Cl)nc(N2CCC(C)CC2)n1` it was 7.41% (inactive); in that of `Cc1cc(C)cc(N(CCC#N)C(=O)CN2C(=O)NC3(CCCC3)C2=O)c1`, -4.5% (inactive); in that of `CC1(C)CC(=O)C(C2c3ccccc3S(=O)(=O)c3ccccc32)C(=O)C1`, 2.44% (inactive).
Regarding `COc1cccc2c1C(=O)c1c(O)c3c(c(O)c1C2=O)CC(O)(C(C)=NNC(=O)c1ccc(Cl)c(Cl)c1)CC3OC1CC(N)C(O)C(C)O1` (stereo not drawn), the inhibition was 27% (active).
As for `Oc1ccccc1-c1cc(-c2ccc(Cl)cc2)n[nH]1`, the inhibition is -0.94% (inactive).
Under `CN(Cc1ccccc1)CC(O)COc1ccc(CNCc2cc3ccccc3s2)cc1` (stereo not drawn) stands 5.14% (inactive); under `C[N+]1(CCNC(=O)/C=N/O)CCCCC1`, 1.46% (inactive); under `CC(C)c1nnc(NC(=O)CCC(=O)N2CCN(c3cccc(Cl)c3)CC2)s1`, 3.33% (inactive).
On to `Clc1ccc(CN2CCCCCC2)cc1Cl`, for which the inhibition is 1.42% (inactive).
On to `O=S(=O)(c1cccc(-c2nnc(SC(F)F)n2-c2ccccc2)c1)N1CCCCC1`, for which the inhibition is 3.4% (inactive).
Regarding `CN(CC(=O)Nc1ccc(F)c(F)c1F)C(=O)C1CC(=O)N(C2CCCC2)C1` (stereo not drawn), the inhibition is 0.71% (inactive).
For the compound `CCN(CC)CCCC(C)n1c2nc(=O)[nH]c(=O)c-2nc2cc(Cl)ccc21` (stereo not drawn), the inhibition was -7.28% (inactive).
As to `CCCCOC(=O)NCN1C(=O)C2C3C=CC(C3)C2C1=O` (stereo not drawn), the inhibition was 12.4% (inactive).
In the case of `COc1cc2c(cc1OC)CC1(CCCCC1)N=C2`, the inhibition was 3.18% (inactive).
For `CCc1nc2c(OCCC3CCCCC3)cccn2c1N(C)C(=O)c1ccco1`, the inhibition is -2.4% (inactive).
`Cc1ccc(-c2nc(-c3cccnc3)sc2CC(=O)Nc2ccc(C)c(Cl)c2)cc1`: the inhibition was -4.07% (inactive).
Under `Cc1cc(C(=O)COc2ccc(Br)cc2F)c(C)n1C1CC1` stands 1.64% (inactive).
`Cc1ccc(-n2c(SCC(=O)Nc3cccc4ccccc34)nnc2-c2ccccn2)cc1`: the inhibition was 1.64% (inactive).
With `CCOC(=O)c1ccc(NC(=O)c2ccc(NC(=O)C3CCCO3)cc2)cc1` (stereo not drawn), the inhibition is 8.18% (inactive).
Regarding `CSCC[C@H](NC(=O)NCc1cccs1)C(=O)O`, the inhibition was 1.72% (inactive).
`COc1cccc(NC(=O)CN(C)CC(=O)c2c(N)n(Cc3ccccc3)c(=O)n(C)c2=O)c1`: the inhibition is -1.38% (inactive).
For the compound `O=C(CCN1C(=O)c2ccncc2C1=O)Nc1cc(F)ccc1F`, the inhibition is 6.34% (inactive).
In the case of `O=C(COC(=O)c1cc([N+](=O)[O-])ccc1NCc1ccccc1)NC1CCCCC1`, the inhibition is -0.23% (inactive).
On to `Cc1cc2nc3c(=O)n(Cc4ccccc4)c(=O)[nH]c3nc2cc1N`, for which the inhibition was 25.7% (active).
In the case of `COc1ccc(NC2CC(=O)N(C)C2=O)cc1` (stereo not drawn) it was 0.3% (inactive).
With `CCCC(=O)N1CCC(CCC(=O)NC2CC2)CC1`, the inhibition was -7.44% (inactive).
Turning to `COCCn1c(N)c(NCc2ccccc2)c(=O)[nH]c1=O`, the inhibition was 8.37% (inactive).
For the compound `COC(=O)c1sccc1NC(=O)CSc1ccccc1NS(=O)(=O)c1cc(Cl)ccc1Cl`, the inhibition is 0.88% (inactive).
As for `COc1ccc(-c2nc(CCNC(=O)c3ccc(Br)o3)cs2)cc1`, the inhibition was 16.8% (active).
As to `Cc1nnc2n1N=C(c1ccc3c(c1)NC(=O)CO3)CS2`, the inhibition was 15.4% (active).
In the case of `CC(C)(C)c1ccccc1NC(=O)CN1C(=O)NC2(CCCC2)C1=O` it was -0.76% (inactive); in that of `COC(=O)[C@]12CCCCC=C1N(Cc1ccc(Cl)cc1Cl)C(=O)[C@H](CC(=O)NCc1cccc3ccccc13)C2`, -3.23% (inactive); in that of `Nc1ccc2nc3c(=O)[nH]c(=S)[nH]c3nc2c1`, 7.86% (inactive).
For the compound `Brc1ccc(-c2nn[nH]n2)cc1`, the inhibition is -4.35% (inactive).
In the case of `O=C(c1ccc(OC2CCN(C(=O)c3cccnc3)CC2)cc1)N1CCCCCC1` it was 3.65% (inactive); in that of `NC1=NC(=O)C(Cc2cccc(Cl)c2)S1` (stereo not drawn), 2.82% (inactive); in that of `O=[N+]([O-])/C=C/c1ccc2c(ccn2Cc2ccccc2)c1`, 0.19% (inactive).
Take `O=C(COC(=O)c1ccc(O)cc1)Nc1nccs1`: the inhibition was 6.41% (inactive).
On to `O=C(Cn1cnc2c(nnn2Cc2ccc(F)cc2)c1=O)NCc1ccc2c(c1)OCO2`, for which the inhibition was -1.63% (inactive).
With `CO[C@H]1[C@@H]2C=CO[C@@H](O[C@H]3O[C@@H](CO)[C@H](O)[C@@H](O)[C@@H]3O)[C@@H]2[C@@]2(CO)O[C@@H]12`, the inhibition was -5.28% (inactive).
For the compound `CC(C)NC(=O)C1(C)CCCCN1Cc1cccc(C(F)(F)F)c1` (stereo not drawn), the inhibition is 1.37% (inactive).
As to `COc1cccc(N2CC(NS(=O)(=O)c3ccc(Cl)cc3)CC2=O)c1` (stereo not drawn), the inhibition is -2.23% (inactive).
In the case of `CC1(C)C/C(=C(/C#N)C(N)=O)CCO1` it was -4% (inactive); in that of `O=C(COC(=O)c1ccccc1NC(=O)c1ccco1)Nc1ccc2c(c1)OC(F)(F)O2`, -0.79% (inactive).
`S=C(NC1CCCCC1)NN1CCOCC1`: the inhibition was 4.52% (inactive).
In the case of `CCOc1ccc(Nc2oc(Cc3ccccc3)nc2C#N)cc1` it was 14.8% (active).
For the compound `O=C(Nc1cccc(C(=O)NC2CC2)c1)c1ccc(F)c(S(=O)(=O)N2CCOCC2)c1`, the inhibition is 6.51% (inactive).
Take `O=C(NCc1cccnc1)Nc1ccccc1F`: the inhibition was -2.21% (inactive).
For `O=c1o[nH]c(-c2ccccc2)c1N=Nc1c(F)cccc1Cl`, the inhibition is 1.8% (inactive).
Regarding `O=C(/C=C/c1ccccc1[N+](=O)[O-])NCC1CCCO1` (stereo not drawn), the inhibition was 14.7% (active).
`CCC(C)N1CC(=O)N2Cc3[nH]c4ccccc4c3C[C@H]2C1=O` (stereo partly drawn): the inhibition was -0.72% (inactive).

What is called inhibition is the relative decrease from the control value, in per cent.
